Measured values: ChEMBL document CHEMBL1157195, “Synthesis, cytotoxic activity, and SAR analysis of the derivatives of taxchinin A and brevifoliol” (Bioorg Med Chem, 2008)
Calls of active or inactive are those of the source. The calls are words filed in the database; no cut-off is given here.

test system: A459; assay: (§1) Cytotoxicity against human A459 cells after 72 hrs by sulforhodamine B assay; assay type: cell-based; settings: not given
How it was run: (§2)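 Human non-small lung cancer cells (A459, ATCC), exponentially growing, seeded at 4 × 10^4/mL in 96-well plates and pre-incubated 72 h at 37 °C, 5% CO2. Compounds added at 100, 10, 1 and 0.1 μM; further 72 h exposure. Cells fixed with cold 50% TCA (4 °C, 1 h), stained 30 min with 0.4% SRB in 1% acetic acid, dye solubilized in 10 mM unbuffered Tris; OD read at 570 nm.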

With `C=C1[C@H]2C[C@]3(C(C)(C)O)C[C@H](O)C(C)=C3[C@@H](OC(=O)c3ccccc3)[C@H](OC(C)=O)[C@]2(C)[C@@H](OC(C)=O)C[C@@H]1O` the Activity was “inactive”.
With `C=C1[C@H]2C[C@]3(C(C)(C)O)CC(=O)C(C)=C3[C@@H](OC(=O)c3ccccc3)[C@H](OC(C)=O)[C@]2(C)[C@@H](OC(C)=O)C[C@@H]1O` the Activity was “inactive”.

test system: not listed separately; assay: as §1; assay type: cell-based; settings: Homo sapiens, A459, 72 h; read-out: IC50; how it was run: as §2

Going from `C=C1[C@@H](O[Si](CC)(CC)CC)C[C@H](OC(C)=O)[C@@]2(C)[C@@H](OC(C)=O)[C@H](OC(=O)c3ccccc3)C3=C(C)[C@@H](O[Si](CC)(CC)CC)C[C@@]3(C(C)(C)O)[C@@H](OC(C)=O)[C@H]12` to `C=C1[C@@H](O)C[C@H](OC(C)=O)[C@@]2(C)[C@@H](OC(C)=O)[C@H](OC(=O)c3ccccc3)C3=C(C)[C@@H](O[Si](C)(C)C(C)(C)C)C[C@@]3(C(C)(C)O)[C@@H](OC(C)=O)[C@H]12`, the IC50 falls from 87.3 µM to 12.4 µM (7-fold).

Going from `CC(=O)O[C@H]1CC=C(C=O)[C@H]2C=C3CC(=O)C(C)=C3[C@@H](OC(=O)c3ccccc3)[C@H](OC(C)=O)[C@]12C` to `C=C1[C@H]2C=C3CC(=O)C(C)=C3[C@@H](OC(=O)c3ccccc3)[C@H](OC(C)=O)[C@]2(C)[C@@H](OC(C)=O)C[C@@H]1O`, the IC50 rises from 11.3 µM to 21.5 µM (1.9-fold).

Going from `C=C1C(=O)C[C@H](OC(C)=O)[C@@]2(C)[C@@H](OC(C)=O)[C@H](OC(=O)c3ccccc3)C3=C(C)C(=O)C[C@@]3(C(C)(C)O)[C@@H](OC(C)=O)[C@H]12` [5,13-DIOXOTAXCHININ A] to `C=C1[C@@H](O)C[C@H](OC(C)=O)[C@@]2(C)[C@@H](OC(C)=O)[C@H](OC(=O)c3ccccc3)C3=C(C)C(=O)C[C@@]3(C(C)(C)O)[C@@H](OC(C)=O)[C@H]12` [13-OXO-TAXCHININ A], the IC50 rises from 1.68 µM to 91.6 µM (55-fold). The first is the more potent here.

Compared with `C=C1[C@@H](O)C[C@H](OC(C)=O)[C@@]2(C)[C@@H](OC(C)=O)[C@H](OC(=O)c3ccccc3)C3=C(C)[C@@H](O)C[C@@]3(C(C)(C)O)[C@@H](OC(C)=O)[C@H]12` [TAXCHININ A], `C=C1C(=O)C[C@H](OC(C)=O)[C@@]2(C)[C@@H](OC(C)=O)[C@H](OC(=O)c3ccccc3)C3=C(C)[C@@H](O)C[C@@]3(C(C)(C)O)[C@@H](OC(C)=O)[C@H]12` is 19-fold lower in IC50: 60.5 µM for the first, 3.16 µM for the second. The second is the more potent here.

Going from `C=C1C(=O)C=C[C@]2(C)[C@@H]1C=C1CC(=O)C(C)=C1[C@@H](OC(=O)c1ccccc1)[C@@H]2OC(C)=O` to `C=C1C(=O)C=C[C@]2(C)[C@@H]1C[C@]1(C(C)(C)O)CC(=O)C(C)=C1[C@@H](OC(=O)c1ccccc1)[C@@H]2OC(C)=O`, the IC50 rises from 2.8 µM to 6.22 µM (2.2-fold). The first is the more potent here.

Compared with `C=C1C(=O)C[C@H](OC(C)=O)[C@@]2(C)[C@@H](OC(C)=O)[C@H](OC(=O)c3ccccc3)C3=C(C)[C@H]4C[C@]3([C@@H](OC(C)=O)[C@H]12)C(C)(C)O4`, `C=C1C(=O)C[C@H](OC(C)=O)[C@@]2(C)[C@@H](OC(C)=O)[C@H](OC(=O)c3ccccc3)C3=C(C)[C@@H](O[Si](C)(C)C(C)(C)C)C[C@@]3(C(C)(C)O)[C@@H](OC(C)=O)[C@H]12` is 1.6-fold lower in IC50: 0.75 µM for the first, 0.48 µM for the second.

Compared with `C=C1[C@H]2C[C@@]34C[C@@H](OC3(C)C)C(C)=C4[C@@H](OC(=O)c3ccccc3)[C@H](OC(C)=O)[C@]2(C)[C@@H](OC(C)=O)C[C@@H]1O`, `CC(=O)O[C@H]1CC=C(C=O)[C@H]2C[C@@]34C[C@@H](OC3(C)C)C(C)=C4[C@@H](OC(=O)c3ccccc3)[C@H](OC(C)=O)[C@]12C` is 7.5-fold lower in IC50: 46.5 µM for the first, 6.17 µM for the second.

Compared with `C=C1[C@@H](O[Si](CC)(CC)CC)C[C@H](OC(C)=O)[C@]2(C)[C@@H]1C=C1CC(=O)C(C)=C1[C@@H](OC(=O)c1ccccc1)[C@@H]2OC(C)=O`, `C=C1[C@H]2C=C3CC(=O)C(C)=C3C(OC(=O)c3ccccc3)=C[C@]2(C)[C@@H](OC(C)=O)C[C@@H]1O` is 4.6-fold higher in IC50: 17.4 µM for the first, 80.7 µM for the second.

Compared with `CC(=O)O[C@H]1CC=C(C=O)[C@H]2C[C@]3(C(C)(C)O)CC(=O)C(C)=C3[C@@H](OC(=O)c3ccccc3)[C@H](OC(C)=O)[C@]12C`, `C=C1C(=O)C=C[C@@]2(C)[C@@H](OC(C)=O)[C@H](OC(=O)c3ccccc3)C3=C(C)C(=O)C[C@@]3(C(C)(C)O)[C@@H](OC(C)=O)[C@H]12` is 13-fold lower in IC50: 31.6 µM for the first, 2.48 µM for the second.

`C=C1C(=O)C=C[C@@]2(C)[C@@H](OC(C)=O)[C@H](OC(=O)c3ccccc3)C3=C(C)[C@@H](O)C[C@@]3(C(C)(C)O)[C@@H](OC(C)=O)[C@H]12` showed an IC50 of 5.89 µM.

same assay, conditions: a459

For `C=C1[C@@H](O)C[C@H](OC(C)=O)[C@@]2(C)[C@@H](OC(C)=O)[C@H](OC(=O)c3ccccc3)C3=C(C)[C@H]4C[C@]3([C@@H](OC(C)=O)[C@H]12)C(C)(C)O4`, the IC50 was “Not Active”.
For `C=C1[C@@H](O[Si](C)(C)C(C)(C)C)C[C@H](OC(C)=O)[C@@]2(C)[C@@H](OC(C)=O)[C@H](OC(=O)c3ccccc3)C3=C(C)[C@@H](O[Si](C)(C)C(C)(C)C)C[C@@]3(C(C)(C)O)[C@@H](OC(C)=O)[C@H]12`, the IC50 was “Not Active”.
